Measured values: ChEMBL document CHEMBL4196121, “Meridianin D Analogues Display Antibiofilm Activity against MRSA and Increase Colistin Efficacy in Gram-Negative Bacteria” (ACS Med Chem Lett, 2018)
Active and inactive are the calls of the source. No cut-off for these calls is given here.

How the values were obtained:
Staphylococcus aureus [1] = assay: Antibacterial activity against methicillin-resistant Staphylococcus aureus ATCC 43300 after 16 hrs by broth microdilution assay; assay type: functional; details: ATCC 43300, 16 h
Staphylococcus aureus [2] = assay: Antibiofilm activity against methicillin-resistant Staphylococcus aureus ATCC 43300 assessed induction of dispersion of preformed biofilm after 24 hrs by crystal violet staining based method; assay type: functional, organism-based; details: ATCC 43300, 24 h
Staphylococcus aureus [3] = assay: Potentiation of vancomycin-induced antibacterial activity against methicillin-resistant Staphylococcus aureus ATCC 43300 assessed as dispersion of preformed biofilm after 24 hrs by crystal violet staining based method; assay type: functional, organism-based; details: ATCC 43300, 24 h
Staphylococcus aureus [4] = assay: Effect on planktonic growth of methicillin-resistant Staphylococcus aureus ATCC 43300 at 60 uM after 16 hrs by broth microdilution assay; assay type: organism-based
Staphylococcus aureus [5] = assay: Antibiofilm activity against methicillin-resistant Staphylococcus aureus ATCC 43300 at < 60 uM after 16 hrs by broth microdilution assay; assay type: functional, organism-based
Acinetobacter baumannii [6] = assay: Antibacterial activity against Acinetobacter baumannii ATCC 17978 after 16 hrs by broth microdilution assay; assay type: organism-based
Acinetobacter baumannii [7] = assay: Antibacterial activity against Acinetobacter baumannii isolate 3941 after 16 hrs by broth microdilution assay; assay type: organism-based
Acinetobacter baumannii [8] = assay: Antibacterial activity against Acinetobacter baumannii isolate 4106 after 16 hrs by broth microdilution assay; assay type: organism-based
Acinetobacter baumannii [9] = assay: Antibacterial activity against Acinetobacter baumannii ATCC 19606 after 16 hrs by broth microdilution assay; assay type: organism-based, ATCC 19606 = CIP 70.34 = JCM 6841; details: for MIC: […]
Acinetobacter baumannii [10] = assay: Antibacterial activity against Acinetobacter baumannii isolate 5075 after 16 hrs by broth microdilution assay; assay type: organism-based
Klebsiella pneumoniae [11] = assay: Antibacterial activity against Klebsiella pneumoniae ATCC 2146 expressing NDM1 gene after 16 hrs by broth microdilution assay; assay type: organism-based; details: for Activity: in vitro; for MIC: […]
Klebsiella pneumoniae [12] = assay: Antibacterial activity against Klebsiella pneumoniae isolate C3 after 16 hrs by broth microdilution assay; details: for MIC: […]
Klebsiella pneumoniae [13] = assay: Antibacterial activity against Klebsiella pneumoniae isolate B9 after 16 hrs by broth microdilution assay; details: in vivo
Staphylococcus aureus [14] = assay: Inhibition of biofilm formation in methicillin-resistant Staphylococcus aureus ATCC 43300 after 24 hrs by crystal violet staining based method; assay type: functional, organism-based; details: ATCC 43300, 24 h
Procedure, shortened: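 Read-out is the IC50, taken as the compound concentration that inhibits 50% of MRSA 43300 biofilm formation.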

Escherichia coli [15] = assay: Antibacterial activity against Escherichia coli ATCC 25922 expressing mcr1 gene after 16 hrs by broth microdilution assay; assay type: organism-based; details: in vitro
Escherichia coli [16] = assay: Antibacterial activity against Escherichia coli ATCC 25922 after 16 hrs by broth microdilution assay; assay type: organism-based
Acinetobacter baumannii [17] = assay: Antibacterial activity against Acinetobacter baumannii ATCC 17978 expressing mcr1 gene after 16 hrs by broth microdilution assay; assay type: organism-based; details: in vitro
Klebsiella pneumoniae [18] = assay: Potentiation of colistin-induced antimicrobial activity against Klebsiella pneumoniae isolate C3 assessed as fold reduction in colistin MIC after 16 hrs by broth microdilution assay; assay type: functional
Procedure, shortened: (§1)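 Analogue at a fixed 60 μM unless otherwise noted, combined with colistin against the Gram-negative strain. Potentiation is read as the fold reduction in colistin MIC relative to colistin alone. A. baumannii 3941/4106 and K. pneumoniae C3/B9 are primary clinical isolates with genomically encoded colistin resistance.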

Klebsiella pneumoniae [19] = assay: Potentiation of colistin-induced antimicrobial activity against Klebsiella pneumoniae isolate B9 after 16 hrs by broth microdilution assay; assay type: functional, organism-based; procedure, shortened: as §1
Acinetobacter baumannii [20] = assay: Potentiation of colistin-induced antimicrobial activity against Acinetobacter baumannii ATCC 19606 assessed as fold reduction in colistin MIC after 16 hrs by broth microdilution assay; assay type: functional, ATCC 19606 = CIP 70.34 = JCM 6841; procedure, shortened: as §1
Enterococcus faecium = assay: Antibacterial activity against vancomycin-resistant Enterococcus faecium ATCC 51559 after 16 hrs by broth microdilution assay; assay type: functional; details: ATCC 51559, 16 h
Staphylococcus aureus [21] = assay: Antibacterial activity against methicillin-resistant Staphylococcus aureus ATCC 1556 after 16 hrs by broth microdilution assay; assay type: functional; details: ATCC 1556, 16 h
Staphylococcus aureus [22] = assay: Antibacterial activity against methicillin-resistant Staphylococcus aureus ATCC 6538 after 16 hrs by broth microdilution assay; assay type: functional; details: ATCC 6538, 16 h
Staphylococcus aureus [23] = assay: Antibiofilm activity against methicillin-resistant Staphylococcus aureus ATCC 43300 assessed as dispersion of preformed biofilm at 80 uM after 24 hrs by crystal violet staining based method relative to control; assay type: functional
Acinetobacter baumannii [24] = assay: Potentiation of colistin-induced antimicrobial activity against Acinetobacter baumannii ATCC 17978 assessed as fold reduction in colistin MIC after 16 hrs by broth microdilution assay; assay type: functional; procedure, shortened: as §1
Acinetobacter baumannii [25] = assay: Potentiation of colistin-induced antimicrobial activity against Acinetobacter baumannii isolate 3941 after 16 hrs by broth microdilution assay; assay type: functional, organism-based; procedure, shortened: as §1
Acinetobacter baumannii [26] = assay: Potentiation of colistin-induced antimicrobial activity against Acinetobacter baumannii isolate 4106 after 16 hrs in presence of 0.01% triton X-100 by broth microdilution assay; assay type: functional, organism-based
Klebsiella pneumoniae [27] = assay: Potentiation of colistin-induced antimicrobial activity against Klebsiella pneumoniae isolate B9 after 16 hrs in presence of 0.01% triton X-100 by broth microdilution assay; assay type: functional, organism-based
Escherichia coli [28] = assay: Potentiation of colistin-induced antimicrobial activity against Escherichia coli ATCC 25922 expressing mcr1 gene assessed as fold reduction in colistin MIC after 16 hrs by broth microdilution assay; assay type: functional; procedure, shortened: as §1
Escherichia coli [29] = assay: Potentiation of colistin-induced antimicrobial activity against Escherichia coli ATCC 25922 assessed as fold reduction in colistin MIC after 16 hrs by broth microdilution assay; assay type: functional; procedure, shortened: as §1
Acinetobacter baumannii [30] = assay: Potentiation of colistin-induced antimicrobial activity against Acinetobacter baumannii ATCC 17978 expressing mcr1 gene assessed as fold reduction in colistin MIC after 16 hrs by broth microdilution assay; assay type: functional; procedure, shortened: as §1
Acinetobacter baumannii [31] = assay: Potentiation of colistin-induced antimicrobial activity against Acinetobacter baumannii isolate 4106 assessed as fold reduction in colistin MIC after 16 hrs by broth microdilution assay; assay type: functional; procedure, shortened: as §1
Klebsiella pneumoniae [32] = assay: Potentiation of colistin-induced antimicrobial activity against Klebsiella pneumoniae isolate B9 assessed as fold reduction in colistin MIC after 16 hrs by broth microdilution assay; assay type: functional; procedure, shortened: as §1
Acinetobacter baumannii [33] = assay: Potentiation of colistin-induced antimicrobial activity against Acinetobacter baumannii isolate 5075 assessed as fold reduction in colistin MIC after 16 hrs by broth microdilution assay; assay type: functional; procedure, shortened: as §1
Klebsiella pneumoniae [34] = assay: Potentiation of colistin-induced antimicrobial activity against Klebsiella pneumoniae ATCC 2146 expressing NDM1 gene assessed as fold reduction in colistin MIC after 16 hrs by broth microdilution assay; assay type: functional; procedure, shortened: as §1

| Compound | MIC (Staphylococcus aureus [1]) [µM] | EC50 (Staphylococcus aureus [2]) [µM] | EC50 (Staphylococcus aureus [3]) [µM] | Activity (Staphylococcus aureus [4]) | Activity (Staphylococcus aureus [5]) | Activity (Acinetobacter baumannii [6]) | IC50 (Staphylococcus aureus [14]) [µM] | MIC (Escherichia coli [15]) [µM] | MIC (Escherichia coli [16]) [µM] | MIC (Acinetobacter baumannii [17]) [µM] | MIC (Acinetobacter baumannii [6]) [µM] | MIC (Acinetobacter baumannii [7]) [µM] | MIC (Acinetobacter baumannii [8]) [µM] | MIC (Acinetobacter baumannii [9]) [µM] | MIC (Acinetobacter baumannii [10]) [µM] | MIC (Klebsiella pneumoniae [11]) [µM] | fold change (FC) (Klebsiella pneumoniae [18]) | fold change (FC) (Acinetobacter baumannii [20]) | MIC (Klebsiella pneumoniae [12]) [µM] | MIC (Klebsiella pneumoniae [13]) [µM] | also measured |
| --- | --- | --- | --- | --- | --- | --- | --- | --- | --- | --- | --- | --- | --- | --- | --- | --- | --- | --- | --- | --- | --- |
| Cl.Nc1nc(-c2c[nH]c3cc(Br)ccc23)c[nH]1 | 25 | 101 | > 100 | Toxic | inactive | Toxic |  |  |  |  |  |  |  |  |  |  |  |  |  |  | Activity (Acinetobacter baumannii [7]): Toxic; Activity (Acinetobacter baumannii [8]): Toxic; Activity (Acinetobacter baumannii [9]): Toxic; Activity (Acinetobacter baumannii [10]): Toxic; Activity (Klebsiella pneumoniae [11]): Toxic; Activity (Klebsiella pneumoniae [12]): Toxic; Activity (Klebsiella pneumoniae [13]): Toxic |
| Cl.Nc1nc(-c2c[nH]c3ccc(Br)cc23)c[nH]1 | 25 | 102 | > 100 | Toxic | inactive | Toxic |  |  |  |  |  |  |  |  |  |  |  |  |  |  | Activity (Acinetobacter baumannii [7]): Toxic; Activity (Acinetobacter baumannii [8]): Toxic; Activity (Acinetobacter baumannii [9]): Toxic; Activity (Acinetobacter baumannii [10]): Toxic; Activity (Klebsiella pneumoniae [11]): Toxic; Activity (Klebsiella pneumoniae [12]): Toxic; Activity (Klebsiella pneumoniae [13]): Toxic |
| CNc1nccc(-c2c[nH]c3ccc(Br)cc23)n1.Cl | 100 | 73.1 | 71.4 |  |  |  | 28.9 | > 200 | > 200 | > 200 | > 200 | > 200 | > 200 | > 200 | > 200 | > 200 | 512 | 16 | > 200 | > 200 | Activity (Klebsiella pneumoniae [19]): Active |
| Brc1ccc2[nH]cc(-c3ccnc(NCc4ccccc4)n3)c2c1.Cl | 6.25 | > 80 | > 80 |  |  |  | 9.62 | > 200 | > 200 | > 200 | > 200 | > 200 | > 200 | > 200 | > 200 | > 200 | 512 | 16 | > 200 | > 200 | MIC (Enterococcus faecium): 25 µM; MIC (Staphylococcus aureus [21]): 6.25 µM; MIC (Staphylococcus aureus [22]): 6.25 µM; Activity (Staphylococcus aureus [23]): 26.2%; fold change (FC) (Acinetobacter baumannii [24]): 16; Activity (Acinetobacter baumannii [25]): Active; Activity (Acinetobacter baumannii [26]): inactive; Activity (Klebsiella pneumoniae [27]): inactive |
| CCNc1nccc(-c2c[nH]c3ccc(Br)cc23)n1.Cl | 50 | 75.8 | 66.5 |  |  |  | 24.6 | > 200 | > 200 | > 200 | > 200 | > 200 | > 200 | > 200 | > 200 | > 200 | 512 | 16 | > 200 | > 200 | fold change (FC) (Escherichia coli [28]): 16; fold change (FC) (Escherichia coli [29]): 8; fold change (FC) (Acinetobacter baumannii [30]): 128; fold change (FC) (Acinetobacter baumannii [24]): 16; fold change (FC) (Acinetobacter baumannii [31]): 512; fold change (FC) (Klebsiella pneumoniae [32]): 512; fold change (FC) (Acinetobacter baumannii [33]): 16; fold change (FC) (Klebsiella pneumoniae [34]): 16; Activity (Acinetobacter baumannii [25]): Active; Activity (Klebsiella pneumoniae [19]): Active; Activity (Acinetobacter baumannii [26]): inactive; Activity (Klebsiella pneumoniae [27]): inactive |
